Test results taken from ChEMBL document CHEMBL4043073, “Boronic Acid Modifications Enhance the Anti-Influenza A Virus Activities of Novel Quindoline Derivatives” (J Med Chem, 2017).
The source made the active and inactive calls. The rule behind the calls is not given here.

Experiments:
[1] = Selectivity index, ratio of CC50 for MDCK cells to IC50 for Influenza A virus (A/Puerto Rico/8/34(H1N1)) infected in MDCK cells assessed as reduction in virus-induced cytopathic effect; type: toxicity, cell-based; settings: dog, read-out: Ratio CC50/IC50
[2] = Drug uptake in human A549 cell nucleus at 20 uM after 4 hrs by DAPI staining based confocal microscopic analysis; type: ADME; settings: a549, 4 h
Summary of the method: (§1)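 A549 cells incubated with 20 μM compound 4 h at 37 °C, then fixed and DAPI-stained. Compound intrinsic fluorescence located by confocal microscopy.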

A549 = assay: Cytotoxicity against human A549 cells at 20 uM after 48 hrs by resazurin based fluorescence method; type: cell-based; settings: a549, 48 h
Summary of the method: (§2)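 Confluent MDCK, A549 or H1299 cells exposed in triplicate to compound for 48 h at 37 °C (A549/H1299 at 20 μM). Resazurin added to 0.2 mg/mL final for 16 h. Fluorescence read at ex 544 / em 595 nm; viability as % of untreated.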

Influenza A virus [3] = assay: Antiviral activity against Influenza A virus (A/Puerto Rico/8/34(H1N1)) infected in MDCK cells assessed as reduction in virus titer at 10 uM preincubated with virus for 1 hr followed by viral infection measured after 24 hrs by crystal violet staining based plaque assay; type: functional, cell-based; settings: A/Puerto Rico/8/1934(H1N1)
Summary of the method: (§3)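 PR8 (MOI 1.0) preincubated with compound (2.5–10 μM) 1 h at 37 °C, then used to infect MDCK cells. After adsorption, medium with the same compound concentration was added. At 24 h p.i. supernatant virus titer was measured by plaque assay; n = 3.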

[4] = Cytotoxicity against MDCK cells after 48 hrs by resazurin based fluorescence method; type: cell-based, Canis lupus familiaris; settings: dog; summary of the method: as §2
Influenza A virus [5] = assay: Antiviral activity against Influenza A virus (A/Puerto Rico/8/34(H1N1)) infected in MDCK cells assessed as reduction in virus titer preincubated with virus for 1 hr followed by viral infection measured after 24 hrs by crystal violet staining based plaque assay; type: functional, cell-based; settings: A/Puerto Rico/8/1934(H1N1); summary of the method: as §3
Influenza A virus [6] = assay: Antiviral activity against Influenza A virus (A/Puerto Rico/8/34(H1N1)) infected in MDCK cells assessed as virus yeild reduction preincubated with virus at 37 degreeC for 1 hr followed by viral infection for 1 hr measured after 3 days by crystal violet staining based plaque assay; type: functional, cell-based; settings: A/Puerto Rico/8/1934(H1N1)
Summary of the method: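 Plaque reduction: about 50–100 PFU/well of PR8, Cal09 or Minnesota preincubated with compound (0–10 μM) 1 h at 37 °C. Mixture then adsorbed to MDCK monolayers 1 h at 4 °C. Overlay was DMEM with 1.5% agarose, DEAE-dextran and 1 μg/mL TPCK-trypsin for 3 days at 37 °C. Glutaraldehyde fix, crystal violet stain, plaque count; IC50 derived; n = 4.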

Influenza A virus [7] = assay: Antiviral activity against Influenza A virus (A/Puerto Rico/8/34(H1N1)) infected in MDCK cells assessed as virus yeild reduction at 10 uM preincubated with cells for 1 hr followed by viral infection for 1 hr measured at 24 hrs post infection by crystal violet staining based plaque assay; type: functional, cell-based; settings: A/Puerto Rico/8/1934(H1N1)
Summary of the method: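 Time-of-addition on MDCK cells, PR8 MOI 1.0, 10 μM compound. Three arms: cells pretreated before infection; compound present during adsorption 1 h at 4 °C; or compound added after removal of unadsorbed virus. Virus yield at 24 h p.i. by plaque assay; n = 3.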

[8] = system: Influenza A virus (A/Puerto Rico/8/1934(H1N1)); assay: Inhibition of Influenza A virus (A/Puerto Rico/8/34(H1N1)) hemagglutinin mediated chicken erythrocytes aggregation at 10 uM after 60 mins by hemagglutination test; type: cell-based
Summary of the method: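 Hemagglutination inhibition: PR8-induced aggregation of chicken erythrocytes tested with 10 μM compound; anti-HA antibody (0.625–5 μg/mL) as comparator.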

[9] = system: Influenza A virus (A/Puerto Rico/8/1934(H1N1)); assay: Inhibition of Influenza A virus (A/Puerto Rico/8/34(H1N1)) neuraminidase using MUNANA as substrate preincubated for 30 mins followed by substrate addition measured after 30 mins by fluorescence assay relative to control
Summary of the method: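 Inactivated PR8 virus supernatant mixed with compound (10 μM) in 33 mM MES […], 4 mM CaCl2 for 30 min at 37 °C. MUNANA (20 μM) was added for 30 min at 37 °C and the reaction stopped with glycine/ethanol pH 10.7. Fluorescence read at ex 360 / em 440 nm; zanamivir 10 μM as reference; n = 3.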

Influenza A virus [10] = assay: Antiviral activity against Influenza A virus (A/Puerto Rico/8/34(H1N1)) infected in Kunming mouse assessed as pulmonary viral titer reduction at 10 mg/kg/day, po qd for 4 days measured on day 4 post last dose by crystal violet staining based plaque assay; type: functional, organism-based; settings: A/Puerto Rico/8/1934(H1N1)
Summary of the method: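 Female 4-week-old Kunming mice infected intranasally with PR8 (4 HAU/mouse). Oral gavage once daily began 2 h post-inoculation; placebo control. Mice euthanised on day 4; lungs homogenised in PBS and titrated by plaque assay on cell monolayers (agarose overlay, 3 days, crystal violet).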

Canis lupus familiaris [11] = species: Canis lupus familiaris; assay: Inhibition of MAPK signaling-mediated nuclear import of viral RNP in MDCK cells infected with Influenza A virus (A/Puerto Rico/8/34(H1N1)) assessed as p38 phosphorylation at 5 uM preincubated with virus for 1 hr followed by viral infection after 4 hrs by Western blot method relative to control (reference value: 5.1); type: cell-based
Summary of the method: (§4)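 PR8 (MOI 1.0) pretreated with compound 1 h at 37 °C, then MDCK cells were kept in infecting medium with 5 or 10 μM for 4 h; ribavirin 50 μg/mL as comparator. Lysates were immunoblotted for phospho-ERK1/2, p38, NF-κB or Akt, with β-actin/GAPDH loading controls and AP/NBT-BCIP detection. Densitometry was normalised to uninfected cells (= 1.0); n = 3.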

Canis lupus familiaris [12] = species: Canis lupus familiaris; assay: (§5) Inhibition of NFkappaB activation-mediated viral RNA synthesis in MDCK cells infected with Influenza A virus (A/Puerto Rico/8/34(H1N1)) assessed as NF-kB phosphorylation level at 10 uM preincubated with virus for 1 hr followed by viral infection measured after 4 hrs by Western blot method relative to control (reference value: 1.8); type: cell-based; summary of the method: as §4
Canis lupus familiaris [13] = species: Canis lupus familiaris; assay: as §5, with “endocytosis” for “RNA synthesis”, “Akt” for “NF-kB”, “5” for “10”, “1.4)” for “1.8)”; type: cell-based; summary of the method: as §4
[14] = Drug uptake in human A549 cells at 20 uM after 4 hrs by DAPI staining based confocal microscopic analysis; type: ADME, cell-based; settings: a549, 4 h; summary of the method: as §1
[15] = Drug uptake in human A549 cell cytoplasm at 20 uM after 4 hrs by DAPI staining based confocal microscopic analysis; type: ADME; settings: a549, 4 h; summary of the method: as §1
[16] = Selectivity index, ratio of CC50 for MDCK cells to IC50 for Influenza A virus (A/Puerto Rico/8/34(H1N1)) infected in MDCK cells by plaque assay; type: toxicity, cell-based; settings: dog, read-out: Ratio CC50/IC50
Vero = assay: Inhibition of Influenza A virus (A/Puerto Rico/8/34(H1N1)) hemagglutinin expressed in African green monkey Vero cells assessed as reduction in acid-induced syncytium formation treated at pH 5 for 10 mins measured after 2 hrs by Hema3Stat Pak-staining based microscopic analysis; type: cell-based; settings: Influenza A virus (A/Puerto Rico/8/1934(H1N1))
Summary of the method: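 Vero cells transfected with PR8 HA plasmid. At 16 h HA was cleaved with 5 μg/mL TPCK-trypsin for 15 min at 37 °C. Cells were preincubated with compound 15 min at 37 °C, then held at pH 5.0 with compound for 10 min at 37 °C. After rinsing, cells were kept 2 h in 10% FBS medium, stained with Hema3Stat Pak and examined for syncytia by microscopy.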

## O=C(Nc1ccccc1Nc1c2ccccc2nc2c1[nH]c1ccccc12)c1cccc(B(O)O)c1
[1]
  selectivity ratio: 27.9
[2]
  Drug uptake: Not Active
A549
  Activity: Non-Toxic
Influenza A virus [3]
  IC50: 2.5 µM
[4]
  CC50 at 48 h: 142 µM
Influenza A virus [5]
  Activity: Dose-dependent effect
  IC50: 2.2 µM
Influenza A virus [6]
  IC50: 3.2 µM
Influenza A virus [7]
  Activity: inactive
[8]
  inhibition: inactive
[9]
  inhibition: 72%
Influenza A virus [10]
  Activity: Active
Canis lupus familiaris [11]
  fold change (FC): 3.3
Canis lupus familiaris [12]
  fold change (FC): 0.4
Canis lupus familiaris [13]
  fold change (FC): 1.2
[14]
  Drug uptake: Active
[15]
  Drug uptake: Active
[16]
  selectivity ratio: 56.8 to 64.6
Vero
  inhibition: inactive
